Active and inactive are the calls of the source. The rule behind the calls is not given here.

Test [1] deals with MCF7. Description: Cytotoxicity against human MCF7 cells after 72 hrs by MTS/PMS assay. In kind it is functional, cell-based. Conditions: for IC50: MCF7, 72 h. The procedure, abridged:
(§1)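 MCF-7 cells grown in DMEM with 10% heat-inactivated FBS, penicillin, streptomycin, L-glutamine and MEM NEAA at 37 °C, 5% CO2. Seeded at 5000 cells/well. After 24 h, given fresh medium plus compound (DMSO stock diluted in DPBS; final 0–10 μM) for 72 h. Then serum-free medium with MTS/PMS for 1 h at 37 °C. A490 read, viability as % of untreated cells. IC50 read graphically. Six replicates, three independent experiments.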

The species entered for test [2] is Bos taurus. Description: Inhibition of bovine tubulin polymerization at 1 uM measured every 30 secs for 2 hrs by turbidity method. The procedure, abridged:
(§2)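 Kit-based turbidity assay with tubulin at 26.7 μM (2.94 mg/mL) in G-PB buffer (polymerization buffer, GTP, glycerol), assembled on ice. Compound stocks in DMSO diluted in water to give 1 or 10 μM. A350 read every 30 s for 2 h at 37 °C. Nocodazole and DMSO (1.43% or 0.14% v/v) as controls. Duplicate assays. Area under curve compared by one-way ANOVA with Bonferroni post-test.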

The species named for test [3] is Bos taurus. The test is described as follows: Inhibition of bovine tubulin polymerization at 10 uM measured every 30 secs for 2 hrs by turbidity method. In outline: as §2
For test [4], the species on record is Bos taurus. Description: Inhibition of bovine tubulin polymerization assessed as lag time for tubulin polymerization at 1 uM measured every 30 secs for 2 hrs by turbidity method. In outline: as §2
Test [5] relates to MCF7. Description: Cytotoxicity against human MCF7 cells assessed as cell viability at 5 to 10 uM after 72 hrs by MTS/PMS assay relative to control. The class given is functional. In outline:
as §1

On to `COc1ccc(/C=C\c2cc(OC)c(OC)c(OC)c2)cc1O` [COMBRETASTATIN A4], for which, in the test on MCF7 [1], the IC50 is 200 nM. Further, the inhibition entry in the test listed under Bos taurus [2] was “Active”.

On to `CCCCC/C=C\C/C=C\C/C=C\C/C=C\CCCC(=O)Oc1cc(/C=C\c2cc(OC)c(OC)c(OC)c2)ccc1OC`, for which the inhibition entry in the test filed under Bos taurus [3] is “inactive”. In the test listed under Bos taurus [4], the TIME lay in the range of 0.25 to 0.333 h. Moreover, in the test on MCF7 [1], the Activity result was “Dose-dependent effect” and 700 nM corresponded to half-maximal inhibition (IC50). Further, the inhibition entry in the test listed under Bos taurus [2] is “Active”.

As for `CCCCC/C=C\C/C=C\CCCCCCCC(=O)Oc1cc(/C=C\c2cc(OC)c(OC)c(OC)c2)ccc1OC`, in the test filed under Bos taurus [3], the inhibition entry is “inactive”. The TIME in the test filed under Bos taurus [4] is 0.25 to 0.333 h. For the same molecule, in the test with MCF7 [1], the IC50 was > 10000 nM. In addition, the Activity in the test on MCF7 [5] was 65 - 75%. Further, the inhibition entry in the test filed under Bos taurus [2] was “Active”.

For `CC/C=C\C/C=C\C/C=C\CCCCCCCC(=O)Oc1cc(/C=C\c2cc(OC)c(OC)c(OC)c2)ccc1OC`, the inhibition result in the test listed under Bos taurus [3] was “inactive”. Also, the TIME in the test listed under Bos taurus [4] was in the range of 0.25 to 0.333 h. Also, the IC50 in the test with MCF7 [1] was > 10000 nM. In addition, the Activity with MCF7 [5] is given as 65 - 75%. In addition, the inhibition result in the test filed under Bos taurus [2] was “Active”.

A word on the IC50: it is the concentration that inhibits the measured activity by half. Higher therefore signals weaker potency in that assay.

Values taken from ChEMBL document CHEMBL4196218, “Synthesis and in Vitro Bioactivity of Polyunsaturated Fatty Acid Conjugates of Combretastatin A-4” (J Nat Prod, 2018).
